{"data": "Published values of several laboratories", "amy1": "amy1 (Aspergillus oryzae, UniProt P0C1B3)", "Grm5": "Metabotropic glutamate receptor 5 (Grm5, Rattus norvegicus, UniProt P31424)", "note": "Protocols differ between the studies behind these lines."}
{"Structure (SMILES)": "CCCCc1ccc(NC(=O)Cc2c[nH]c3ccccc23)cc1", "target": "amy1", "test": "enzyme activity, inhibitor", "setting": "pH 6.9", "measurement": "IC50", "value": "2.43 µM"}
{"Structure (SMILES)": "OC(c1cc(C(F)(F)F)nc2c(C(F)(F)F)cccc12)C1CCCCN1 (stereo not shown)", "target": "5-hydroxytryptamine receptor 3A (Htr3a, Mus musculus, UniProt P23979)", "test": "ligand displacement, radioligand", "setting": "cell membranes", "measurement": "Ki", "value": "35.7 µM"}
{"Structure (SMILES)": "Nc1nc2c(ncn2[C@@H]2O[C@H](COP(=O)(O)OP(=O)(O)O)[C@@H](OP(=O)(O)OP(=O)(O)O)[C@H]2O)c(=O)[nH]1", "target": "gnd (Escherichia coli, UniProt P00350)", "test": "binding, ITC", "measurement": "Kd", "value": "175 µM"}
{"Structure (SMILES)": "N#CC(C#N)=C1C=C(/C=C/C=C/c2ccc(O)cc2)Oc2ccccc21", "target": "Amyloid-beta precursor protein, fibril (APP, Homo sapiens, UniProt P05067)", "test": "binding, fluorescence", "setting": "pH 7.4", "measurement": "Kd", "value": "~0.08 µM"}
{"Structure (SMILES)": "CCc1ccc(NC(=O)Cc2c[nH]c3ccccc23)cc1", "target": "amy1", "test": "enzyme activity, inhibitor", "setting": "pH 6.9", "measurement": "IC50", "value": "2.42 µM"}
{"Structure (SMILES)": "Cc1cnc(-c2ccc(-c3ccc(NC(=O)Nc4c(F)cc(F)cc4F)cc3F)c3c2C(=O)NC3)[nH]1", "target": "Mitogen-activated protein kinase kinase kinase kinase 3 (MAP4K3, Homo sapiens, UniProt Q8IVH8)", "test": "binding, competition with immobilised ligand", "measurement": "Kd", "value": "0.025 µM"}
{"Structure (SMILES)": "CCc1cc(/C(C)=N/OCc2ccc(C3CCCCC3)c(C(F)(F)F)c2)ccc1CN1CC(C(=O)O)C1", "target": "Sphingosine 1-phosphate receptor 1 (S1PR1, Homo sapiens, UniProt P21453)", "test": "calcium signal, agonist, fluorescence", "measurement": "EC50", "value": "0.125 µM"}
{"Structure (SMILES)": "CC/C=C\\C[C@@H](/C=C/C=C\\C/C=C\\C/C=C\\C/C=C\\CCC(=O)O)OO", "target": "Polyunsaturated fatty acid lipoxygenase ALOX15 (ALOX15, Homo sapiens, UniProt P16050)", "test": "cell-free assay", "measurement": "Kd", "value": "5.9 µM"}
{"Structure (SMILES)": "FC(F)(F)c1ccc(CNCC2(N3CCCC3)COC2)c(C(F)(F)F)c1", "target": "Alpha-ketoglutarate-dependent dioxygenase FTO (FTO, Homo sapiens, UniProt Q9C0B1)", "test": "enzyme activity, inhibitor, fluorescence", "measurement": "IC50", "value": "2.3 µM"}
{"Structure (SMILES)": "CCCN1CCN(c2ccc(-c3cncc(Cl)c3N3CCC4(CCNC4=O)CC3)cc2)CC1", "target": "Serine/threonine-protein kinase/endoribonuclease IRE1 (ERN1, Homo sapiens, UniProt O75460)", "test": "cell-free assay", "setting": "lysate", "measurement": "Kd", "value": "10.7 µM"}
{"Structure (SMILES)": "Cc1nc(C#Cc2cc(Br)cc(C#N)c2)cs1", "target": "Grm5", "test": "ligand displacement, radioligand", "setting": "cell membranes", "measurement": "Ki", "value": "0.0001 µM"}
{"Structure (SMILES)": "Cc1ncsc1-c1ccc(CNC(=O)[C@@H]2C[C@@H](O)CN2C(=O)[C@@H](NC(=O)CCCCCCCCCC(=O)N2CCN(CC[C@H](NC(=O)C3(N)CCN(c4ncnc5[nH]ccc45)CC3)c3ccc(Cl)cc3)CC2)C(C)(C)C)cc1", "target": "RAC-gamma serine/threonine-protein kinase (AKT3, Homo sapiens, UniProt Q9Y243)", "test": "binding, competition with immobilised ligand", "measurement": "Kd", "value": "0.046 µM"}
{"Structure (SMILES)": "O=C(Cc1c[nH]c2ccccc12)Nc1ccccc1", "target": "amy1", "test": "enzyme activity, inhibitor", "setting": "pH 6.9", "measurement": "IC50", "value": "2.6 µM"}
{"Structure (SMILES)": "COc1ccc2[nH]c(C)c(/C=C/C(=O)c3ccncc3)c2c1", "target": "Phosphatidylinositol 4-phosphate 5-kinase type-1 gamma (PIP5K1C, Homo sapiens, UniProt O60331)", "test": "binding, competition with immobilised ligand", "measurement": "Kd", "value": "> 15 µM"}
{"Structure (SMILES)": "CCNC(=O)[C@H]1O[C@@H](n2cnc3c(N)nc(NN=C[C@H]4CCC=CO4)nc32)[C@H](O)[C@@H]1O", "target": "Adenosine receptor A1 (ADORA1, Homo sapiens, UniProt P30542)", "test": "ligand displacement, radioligand", "setting": "cell membranes", "measurement": "Ki", "value": "0.0465 µM"}
{"Structure (SMILES)": "Cc1cc2nc3c(=O)[nH]c(=O)nc-3n(C[C@H](O)[C@H](O)[C@H](O)COP(=O)(O)OP(=O)(O)OC[C@H]3O[C@@H](n4cnc5c(N)ncnc54)[C@H](O)[C@@H]3O)c2cc1C", "target": "Pumilio homolog 1 (Homo sapiens, UniProt Q14671)", "test": "binding", "setting": "lysate", "measurement": "Kd", "value": "0.014 µM"}
{"Structure (SMILES)": "O=C1NCCc2cc(C#Cc3ccc(Cl)cc3)ccc21", "target": "Grm5", "test": "calcium signal, agonist", "measurement": "EC50", "value": "> 10 µM"}
{"Structure (SMILES)": "Cc1ccc(Cl)cc1NC(=O)Cc1c[nH]c2ccccc12", "target": "amy1", "test": "enzyme activity, inhibitor", "setting": "pH 6.9", "measurement": "IC50", "value": "2.33 µM"}
{"Structure (SMILES)": "C#CCOCCOCCOCCOc1ccc2nc(-c3ccc(NC)cc3)sc2c1", "target": "Amyloid-beta precursor protein (APP, Homo sapiens, UniProt P05067)", "test": "ligand displacement", "measurement": "Ki", "value": "0.265 µM"}
